Reference: ChEMBL document CHEMBL2057095, “Discovery and SAR of orally efficacious tetrahydropyridopyridazinone PARP inhibitors for the treatment of cancer” (Bioorg Med Chem, 2012)

What was measured:
Mus musculus [1] = assay: Toxicity in C57BL/6 mouse bearing B16F10 tumor assessed as body weight loss at 5 mg/kg/day, po administered BID from day 5 to day 9 post-tumor implantation co-administered with temozolomide relative to vehicle-treated control; type: organism-based; design: route oral; settings: in vivo
Procedure, shortened: (§1)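 Syngeneic B16F10 model: 6 × 10⁴ cells with 50% matrigel implanted s.c. into the flank of female C57BL/6 mice (6–8 weeks, 20 g). […] TMZ given orally at 50 mg/kg/day once daily over the same days. Tumor growth and body weight monitored.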

[2] = AUC (0 to 3 hrs) in mouse at 10 mg/kg, po; type: ADME, organism-based; design: time < 3 hr, dose 10 mg/kg, route oral; settings: plasma
Procedure, shortened: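 Screening mouse PK: single oral dose of 10 mg/kg; plasma concentrations determined up to 3 h.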

[3] = (§2) Oral bioavailability in mouse at 10 mg/kg; type: ADME, organism-based; settings: in vivo
Procedure, shortened: (§3)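 Standard mouse PK: oral dose of 10 mg/kg and intravenous dose of 3 mg/kg; plasma concentrations determined up to 8 h.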

[4] = Half life in mouse at 3 mg/kg, iv; type: ADME, organism-based; design: dose 3 mg/kg, route intravenous; settings: in vivo; procedure, shortened: as §3
[5] = (§4) AUC (0 to 8 hrs) in mouse at 10 mg/kg, po; type: ADME, organism-based, Plasma; design: time < 8 hr, dose 10 mg/kg, route oral; settings: plasma; procedure, shortened: as §3
[6] = Cmax in mouse at 10 mg/kg, po; type: ADME, organism-based; design: dose 10 mg/kg, route oral; settings: in vivo; procedure, shortened: as §3
[7] = Volume of distribution at steady state in mouse at 10 mg/kg, po and 3 mg/kg, iv; type: ADME, organism-based; settings: in vivo, read-out: Vdss; procedure, shortened: as §3
[8] = (§5) Clearance in mouse at 10 mg/kg, po and 3 mg/kg, iv; type: ADME, organism-based; settings: in vivo; procedure, shortened: as §3
B16-F10 [9] = assay: Potentiation of TMZ antitumor activity against mouse B16F10 cells xenografted in po dosed C57BL/6 mouse assessed as increase in tumor growth inhibition administered BID from day 5 to day 9 post-tumor implantation; type: functional, organism-based; procedure, shortened: as §1
Mus musculus [10] = assay: (§6) Toxicity in C57BL/6 mouse bearing B16F10 tumor assessed as body weight loss at […], po administered BID from day 5 to day 9 post-tumor implantation co-administered with temozolomide relative to vehicle-treated control; type: organism-based; design: route oral; settings: in vivo
Mus musculus [11] = assay: as §6; type: organism-based; design: route oral; settings: in vivo; remark: listed apart in the source
Mus musculus [12] = assay: Toxicity in C57BL/6 mouse bearing B16F10 tumor assessed as body weight loss at 50 mg/kg/day, po administered QD from day 5 to day 9 post-tumor implantation relative to vehicle-treated control; type: organism-based; design: route oral; settings: in vivo; procedure, shortened: as §1
Mus musculus [13] = assay: Toxicity in C57BL/6 mouse bearing B16F10 tumor assessed as body weight loss at 50 mg/kg/day, po administered QD from day 5 to day 10 post-tumor implantation relative to vehicle-treated control; type: organism-based; design: route oral; settings: in vivo
Procedure, shortened: (§7)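 Syngeneic B16F10 melanoma: 6 × 10⁴ cells in 50% matrigel injected s.c. into the flank of female C57BL/6 mice, 6–8 weeks old, 20 g. PARP inhibitor given orally on days 5–10 at 10, 30 or 60 mg/kg/day, bid. TMZ given orally at 50 mg/kg/day, qd, days 5–10. Tumor growth and body weight followed to day 21.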

Mus musculus [14] = assay: Antitumor activity against B16F10 tumor xenografted in C57BL/6 mouse assessed as tumor growth inhibition at 50 mg/kg/day, po administered QD from day 5 to day 10 post-tumor implantation; type: organism-based; design: route oral; settings: C57BL/6, B16-F10, po, read-out: GI; procedure, shortened: as §7
Mus musculus [15] = assay: as §2; type: ADME, organism-based; settings: in vivo; procedure, shortened: as §3
Mus musculus [16] = assay: as §4; type: ADME, organism-based, Plasma; design: time < 8 hr, dose 10 mg/kg, route oral; settings: in vivo, 8 h; procedure, shortened: as §3
Mus musculus [17] = assay: as §5; type: ADME, organism-based; settings: in vivo; procedure, shortened: as §3
B16-F10 [18] = assay: Potentiation of temozolomide-induced antitumor activity against mouse B16F10 cells xenografted in po dosed C57BL/6 mouse assessed as tumor growth inhibition administered BID from day 5 to day 10 post-tumor implantation; type: functional, organism-based; procedure, shortened: as §7
Mus musculus [19] = assay: Toxicity in C57BL/6 mouse bearing B16F10 tumor assessed as mortality at 10 to 30 mg/kg/day, po administered BID from day 5 to day 10 post-tumor implantation co-administered with temozolomide; type: organism-based; design: route oral; settings: in vivo
Mus musculus [20] = assay: Toxicity in C57BL/6 mouse bearing B16F10 tumor assessed as body weight loss at 30 mg/kg/day, po administered BID from day 5 to day 10 post-tumor implantation co-administered with temozolomide relative to vehicle-treated control; type: organism-based; design: route oral; settings: in vivo; procedure, shortened: as §7
Mus musculus [21] = assay: Toxicity in C57BL/6 mouse bearing B16F10 tumor assessed as body weight loss at 60 mg/kg/day, po administered BID from day 5 to day 10 post-tumor implantation co-administered with temozolomide relative to vehicle-treated control; settings: in vivo

SMILES	AUC(0-t) at 3 h [2] [ng·h/mL]	half-life [4] [min]	Cmax [6] [ng/mL]	Vd [7] [L/kg]	F (Mus musculus [15]) [%]	AUC (Mus musculus [16]) [µg·h/mL]	CL (Mus musculus [17]) [L/h/kg]	further results
O=C(c1cc(Cc2n[nH]c(=O)c3c2NCCC3)ccc1F)N1CCN(c2ccccc2)CC1	2900							
Cn1nnc2c(C(N)=O)ncn2c1=O [TEMOZOLOMIDE]								Activity (Mus musculus [12]): 2%; Activity (Mus musculus [13]): 1%; inhibition at 50 mg/kg (Mus musculus [14]): 30%
O=C1CCCN1c1cc(Cc2n[nH]c(=O)c3c2NCCC3)ccc1F		29.4	1500	5.25	106	3.11	7.43	Activity (B16-F10 [18]): Dose-dependent effect; Activity (Mus musculus [19]): Non-toxic; Activity (Mus musculus [20]): 3%; Activity (Mus musculus [21]): 12%
O=C1CCCN1c1cc(Cc2n[nH]c(=O)c3c2CCCC3)ccc1F		16.8	140	4.78	13	0.33	11.72	
O=C1CCCC(=O)N1c1cc(Cc2n[nH]c(=O)c3c2NCCC3)ccc1F	70							
O=C(c1cc(Cc2n[nH]c(=O)c3c2NCCC3)ccc1F)N1CCN(C(=O)C(F)(F)F)CC1	70							
CC(=O)N1CCN(C(=O)c2cc(Cc3n[nH]c(=O)c4c3NCCC4)ccc2F)CC1	70							

Continued, in another order:

AUC(0-t) at 3 h [2] [ng·h/mL]	half-life [4] [min]	Cmax [6] [ng/mL]	Vd [7] [L/kg]	F (Mus musculus [15]) [%]	AUC (Mus musculus [16]) [µg·h/mL]	CL (Mus musculus [17]) [L/h/kg]	SMILES	further results
2900	156	2010	7.66				O=C(c1cc(Cc2n[nH]c(=O)c3c2NCCC3)ccc1F)N1CCN(c2ccccn2)CC1	Activity (Mus musculus [1]): 21%; bioavailability [3]: 67%; AUC(0-t) at 8 h [5]: 5950 ng·h/mL; clearance [8]: 34 mL/min/kg; Activity (B16-F10 [9]): Dose-dependent effect; Activity (Mus musculus [10]): 3%; Activity (Mus musculus [11]): 3%
2900	232	5600	4.99				O=C(c1cc(Cc2n[nH]c(=O)c3c2NCCC3)ccc1F)N1CCN(c2ncccn2)CC1	bioavailability [3]: 36%; AUC(0-t) at 8 h [5]: 9060 ng·h/mL; clearance [8]: 14.8 mL/min/kg
	21.6	1030	2.33	48	2.38	4.55	O=C(c1cc(Cc2n[nH]c(=O)c3c2CCCC3)ccc1F)N1CCN(c2ncccn2)CC1	
	66	1090	9.48	74	2.7	5.92	O=C(c1cc(Cc2n[nH]c(=O)c3c2CCCC3)ccc1F)N1CCN(c2ccccn2)CC1	
